Jurkat NFkB inh: lowers PMA/ionomycin-induced NF-kB signal in Jurkat cells | PMA/ionomycin-induced NF-kB luciferase reporter, luminescence | inhibition, % at 4 µM | 330,000 tested, 0.53% active; in the data active = inhibition above about 50%
aDG glyco up: increases alpha dystroglycan glycosylation; 360,000 tested, 0.22% active; activation, % at 10 µM; Pro5-aDG cells, alpha-DG glycosylation AlphaScreen (IIH6); 0% Pro5, 100% B10-LARGE cell signal; AID 624168;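 active = activation of at least 8% versus controls, or a plate z-score of at least 8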;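 note: Pro5 are CHO cells carrying HIG-tagged alpha-DG that lacks glycosylation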
MPTP inh: permeability transition pore inhibition; isolated mouse mitochondria, Ca2+ swelling absorbance, 30 min; inhibition, % at 10 µM; 360,000 tested, 1.4% active;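 active = inhibition of 50% or more, scaled per plate between neutral and stimulator controls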;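 note: 0% = DMSO wells given calcium and 100% = 1 mM EGTA wells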
697 NFkB inh: lowers PMA/ionomycin-induced NF-kB signal in 697 B cells. 330,000 tested, 0.33% active. 697 B-cell NF-kB luciferase reporter, 16 h. inhibition, % at 4 µM; in the data active = inhibition above about 35%
NR2E3 ag-1: agonists of human NR2E3 nuclear receptor; CHO-S Gal4-NCOR/VP16-NR2E3 two-hybrid, luciferase; 360,000 tested, 0.35% active; Q9Y5X4; inhibition of corepressor binding, % at 3.98 µM;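 active = inhibition above the mean of all tested compounds plus 3 SD, cut at about 70% in these data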;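 note: 0% = DMSO with NR2E3 transfected cells and 100% = cells lacking NR2E3 construct; higher means lower luciferase signal from less NR2E3 corepressor binding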
Target sequence (Q9Y5X4 whole entry, looked up, the tested form may be a part): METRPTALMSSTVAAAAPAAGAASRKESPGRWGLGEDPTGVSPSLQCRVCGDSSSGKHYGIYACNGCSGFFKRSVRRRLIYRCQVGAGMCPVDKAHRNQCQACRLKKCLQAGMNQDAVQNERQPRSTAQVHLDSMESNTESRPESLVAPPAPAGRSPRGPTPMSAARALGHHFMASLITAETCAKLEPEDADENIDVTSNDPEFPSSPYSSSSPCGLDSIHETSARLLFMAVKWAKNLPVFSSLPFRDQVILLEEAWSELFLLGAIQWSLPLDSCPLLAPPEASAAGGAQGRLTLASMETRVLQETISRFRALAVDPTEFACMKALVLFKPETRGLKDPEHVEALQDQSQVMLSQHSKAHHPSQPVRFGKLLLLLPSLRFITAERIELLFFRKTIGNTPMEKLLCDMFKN
NR2E3 ag-2: NR2E3 (human) agonism. Q9Y5X4. GST-NR2E3/biotin-RetCOR TR-FRET, 1536-well. inhibition of corepressor binding, % at 4.78 µM. 320,000 tested, 0.12% active. AID 2300;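 active = percent inhibition above the cutoff of mean plus 3 SD of all tested compounds, set per screening campaign, cut at about 20% in these data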;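 note: 0% = DMSO wells and 100% = biotin wells as full block of FRET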
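Test system: GST-NR2E3 and biotin-RetCOR proteins | Quantity: 1.35 nM GST-tagged NR2E3 final | Medium: Tris pH 7.5 | Also added: 7 nM biotin-RetCOR | Dosing: Compound at 4.8 µM, single dose | Timing: 5 h at 4 °C | Detection: Time-resolved FRET | Read-out basis: Percent inhibition | Benchmarks: Biotin wells as high control, 0.6% DMSO wells as low control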
MPTP counter: membrane potential counter-screen of mitochondrial pore inhibitors; shares compounds with MPTP inh; isolated mitochondria, Rhodamine 123 fluorescence; inhibition, % at 10 µM; 5,000 tested, 78% active; AID 624504; in the data active = inhibition above about 22%;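 note: 0% = DMSO vehicle and 100% = positive control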
MPTP abs DR: dose response confirmation of mitochondrial permeability transition pore inhibitors; shares compounds with MPTP inh; isolated mitochondria swelling, absorbance; IC50, µM; 780 tested, 58% active; AID 651561; in the data active = IC50 below about 20 µM
MPTP counter DR: active in counter-screen for permeability transition pore inhibitors; 780 tested, 49% active; AID 651564; isolated mitochondria counterscreen, fluorescence read-out; IC50, µM; shares compounds with MPTP inh; in the data active = IC50 below about 80 µM
* hit, by the source's call; i = inactive; . = not tested or not shown; ! = not confirmed by another sample. Only some compounds are listed: those with a hit (about 2.4% of all), similar ones and a draw of the others.

SMILES	Jurkat NFkB inh	aDG glyco up	MPTP inh	697 NFkB inh	NR2E3 ag-1	NR2E3 ag-2	MPTP counter	others
S=C(NCc1cccs1)Nc1cc(Cl)cc(Cl)c1	6.0	0.0	89.5*	1.5	28.6	-3.0	78.2*
COc1ccc(Br)cc1S(=O)(=O)NNC(=O)c1c(C)nc2ccccn12	-22.3	-0.2	0.5	0.4	-23.6	-2.0	.
Cc1ccc(C)c(NC(=S)NC(NC(=O)OCc2ccccc2)C(Cl)(Cl)Cl)c1 (stereo unspecified)	7.8	1.0	94.9*	-13.0	-8.4	-0.2	82.8*
Cn1nc(C(=O)Nc2cccc(C(F)(F)F)c2)ccc1=O	9.6	-0.3	-0.9	2.0	-12.3	0.9	.
Cc1ccc(C2=NC(=O)/C(=C/c3cc(O)c(O)c(Br)c3)S2)cc1	2.8	-0.1	114.1*	0.0	-51.1	.	36.1*
COc1ccc(OCCn2c(C)nc3ccccc32)cc1	.	0.9	1.0	.	4.4	.	.
O=C(Nc1ccncc1)Nc1ccc(F)c(Cl)c1	-9.3	0.5	91.8*	-7.6	-3.5	0.7	107.2*
Cn1c2ccccc2c(=O)c2cc(C#CC3(O)CCCCC3)ccc21	-81.3	0.6	0.2	-151.8	-3.9	-0.6	.
COc1ccc(/C=C2/SC(=O)N(CCNC(=O)C3CC(=O)N(Cc4ccccc4)C3)C2=O)cc1 (stereo unspecified)	.	0.0	0.6	.	-45.6	.	.
COc1ccc(C(=O)OCC(=O)c2c[nH]c3ccccc23)c(OC)c1	-9.1	0.0	-0.3	-28.1	-110.8	.	.
CC(Sc1nnc(-c2ccccc2F)n1N)C(=O)NCC1CCCO1 (stereo unspecified)	12.8	0.0	-0.4	-24.8	10.1	4.4	.
Cc1cc(C(=O)NNS(=O)(=O)c2cccc(Cl)c2)nn1C(C)(C)C	8.7	0.1	1.4	4.8	11.7	-0.7	.
NS(=O)(=O)c1ccc(CCNCc2cc(Br)ccc2OCc2ccccc2)cc1	13.4	3.9	65.9*	-18.0	35.2	2.3	52.2*
CCCCn1nnnc1C(c1ccccc1)N1CCN(c2cccc(C)c2C)CC1 (stereo unspecified)	.	0.3	2.8	.	-5.7	.	.
CCN(CC)S(=O)(=O)c1ccc(N2CC(C(=O)N3CCOCC3)CC2=O)cc1 (stereo unspecified)	-15.2	0.6	-1.7	14.3	10.9	-0.5	.
CCCN(CCC)CCNC(=O)c1cc2c(-c3ccc(Cl)cc3)nn(C)c2s1	-6.9	-0.2	-1.0	-8.5	17.5	-2.4	.
Cc1c(C(=O)C(=O)N2c3ccccc3CC2C)c2ccccc2n1C (stereo unspecified)	14.7	0.0	-0.7	10.9	-17.8	-3.1	.
CC(C)OC(=O)NCCOC(=O)Nc1cccc(Cl)c1	-19.4	0.3	99.5*	-21.0	42.7	0.7	92.5*
CC(C)C(=O)NNc1ccccc1	9.6	-0.1	1.4	4.4	-13.6	0.3	.
Cc1ccc(-c2nnc(SCC(=O)N(C)C)nc2-c2ccc(C)cc2)cc1	7.3	-0.2	72.7*	-17.8	-30.0	1.8	-0.7	MPTP abs DR=17.4*;MPTP counter DR=>80
CCOC(=O)C1(CCOc2ccccc2)CCN(Cc2cccs2)CC1	1.3	0.0	51.9*	-20.1	-16.5	2.8	8.3	MPTP abs DR=17*;MPTP counter DR=47.9*
COCCOC(=O)C1=C(C)N(Cc2ccccc2)C(=O)NC1c1ccc(OC)cc1 (stereo unspecified)	5.5	-0.1	-2.2	-4.0	-7.8	2.0	.
CC(C)c1ccc(NC(=S)NC2CCCCCC2)cc1	-78.3	2.8	73.8*	-68.8	-100.4	1.1	87.0*
Cc1cc(NC(=O)Nc2cccc(Cl)c2)n(-c2ccccc2)n1	-23.9	0.0	57.5*	12.0	21.9	-1.2	86.5*
CCOC(=O)C1(CCOC)CCN(C/C=C/c2ccccc2OC)CC1	.	0.7	89.5*	.	2.9	0.3	49.1*
SMILES	Jurkat NFkB inh	aDG glyco up	MPTP inh	697 NFkB inh	NR2E3 ag-1	NR2E3 ag-2	MPTP counter	others
COc1ccccc1CNC(=O)COc1cc(O)c2c(c1)OC(C)(C)CC2=O	.	0.3	1.3	.	-1.9	.	.
CC(C)(C)c1ccc(C(=O)NCCCN2CCN(CCCNC(=O)c3ccc(C(C)(C)C)cc3)CC2)cc1	23.9	-0.5	87.1*	-15.2	4.6	3.9	85.8*
CC(=O)NC(c1ccc(Cl)cc1)c1ccc2cccnc2c1O (stereo unspecified)	.	-0.2	-0.8	.	-16.7	.	.
Cc1ccc(C)c(OCC(O)CN2CCC(CN3C(=O)c4cccc5cccc(c45)C3=O)CC2)c1 (stereo unspecified)	41.1	0.9	100.5*	-43.6	-16.6	-2.4	91.6*
CCCOc1ccc(/C=C/C(=O)Nc2ccc([N+](=O)[O-])cc2)cc1	5.7	0.2	82.3*	-4.2	-2.0	3.4	86.3*
O=C(Nc1ccc(F)cc1)Nc1ccc(Cl)cn1	-43.8	0.2	6.2	-37.3	-68.8	0.1	.
CSc1ccccc1OC1CCN(Cc2ccccc2)CC1	-4.8	1.1	54.2*	-24.7	-18.1	2.7	-0.3	MPTP abs DR=i;MPTP counter DR=62.8*
CCOC(=O)Cc1csc(NC(=S)NC(=O)c2ccccc2)n1	-4.5	-0.2	0.2	-11.8	-5.9	2.9	.
CC(C)Nc1nc2nonc2nc1Nc1ccccc1	-7.3	0.0	91.3*	10.3	-16.6	2.5	80.6*
Cc1ccc(CSc2nccc(-c3c(C)nc4ccccn34)n2)cc1	43.8	0.8	60.8*	-69.6	4.4	1.4	13.5	MPTP abs DR=i;MPTP counter DR=>80
O=C(CSc1nnc2n1CCCN2C(=S)Nc1ccc(Cl)cc1)c1ccccc1	11.0	0.3	83.5*	-15.5	-37.3	2.3	88.7*
COc1ccc(NC(=O)COC(=O)CCCC2=NS(=O)(=O)c3ccccc3N2)cc1Cl	9.2	-0.3	-0.3	-10.1	-20.6	3.6	.
Cc1ccc(Cn2ccsc2=NC(=O)COC(=O)c2ccc(NC(=O)CC#N)cc2)cc1	1.7	-0.1	0.2	-15.7	9.6	4.0	.
O=C(CSc1nc2ccc([N+](=O)[O-])cc2[nH]1)NC1CCCCCC1	11.5	0.3	95.2*	-0.5	-14.0	-0.2	80.5*
CC(=O)CSc1nc(N)c(C#N)c(-c2cccs2)c1C#N	7.2	-0.1	0.4	-23.5	-13.5	1.9	.

Bioassay records: PubChem BioAssay, several laboratories
